The source made the active and inactive calls. The rule behind the calls is not given here.
Assays:
[1] = biological target: T1, Orexin/Hypocretin receptor type 1 (Homo sapiens, UniProt O43613); assay: Displacement of [125I]-orexin-A from human OX1 receptor expressed in CHO cells after 30 mins by liquid scintillation counting analysis; format: cell-based
T1 sequence (O43613 whole entry): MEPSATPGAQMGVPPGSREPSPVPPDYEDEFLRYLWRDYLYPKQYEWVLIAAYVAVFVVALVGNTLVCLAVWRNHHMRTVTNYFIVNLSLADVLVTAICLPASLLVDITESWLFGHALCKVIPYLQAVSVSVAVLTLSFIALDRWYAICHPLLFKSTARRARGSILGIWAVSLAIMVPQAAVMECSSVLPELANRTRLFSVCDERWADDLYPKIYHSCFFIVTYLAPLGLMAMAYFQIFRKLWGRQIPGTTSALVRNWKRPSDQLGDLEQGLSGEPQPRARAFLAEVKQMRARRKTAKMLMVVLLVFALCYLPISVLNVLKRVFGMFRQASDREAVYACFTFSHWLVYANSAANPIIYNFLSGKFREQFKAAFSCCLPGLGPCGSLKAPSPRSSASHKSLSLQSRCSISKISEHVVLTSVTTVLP
Outline: (§1)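 CHO membranes expressing human OX1R or OX2R (5 μg protein) incubated 30 min at rt with compound and [125I]-orexin A (2 nM stock) in HEPES buffer pH 7.5 with MgCl2, CaCl2, BSA. Nonspecific binding with 10 μM orexin A. Wells washed with HEPES/525 mM NaCl and DPM counted. % inhibition from test, control and nonspecific counts; mean of three wells.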

[2] = Ratio of flux ratio in pig LLC cells expressing MDR1 to flux ratio on pig LLC-PK1 cells; format: ADME, cell-based, Sus scrofa
Outline: (§2)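 LLC-PK1 and LLC-MDR1 monolayers, 5 days post-seeding, preincubated 2 h at 37 °C in HBSS/10 mM HEPES. Compound added apically or basally, 2 h at 37 °C; opposite side assayed by LC-MS. Papp = Q/t/C0/A; FR = Papp(b→a)/Papp(a→b); corrected FR = FR(LLC-MDR1)/FR(LLC-PK1).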

[3] = Flux ratio of permeability from apical to basolateral to basolateral to apical side in pig LLC cells expressing MDR1 after 2 hrs; format: ADME, cell-based, Sus scrofa; outline: as §2
LLC-PK1 = assay: Flux ratio of permeability from apical to basolateral to basolateral to apical side in pig LLC-PK1 cells after 2 hrs; format: ADME, cell-based, Sus scrofa; settings: llc-pk1, 2 h; outline: as §2
Orexin receptor type 2 = biological target: T2, Orexin receptor type 2 (Homo sapiens, UniProt O43614); assay: Displacement of [125I]-orexin-A from human OX2 receptor expressed in CHO cells after 30 mins by liquid scintillation counting analysis; format: cell-based; outline: as §1
T2 sequence (O43614 whole entry): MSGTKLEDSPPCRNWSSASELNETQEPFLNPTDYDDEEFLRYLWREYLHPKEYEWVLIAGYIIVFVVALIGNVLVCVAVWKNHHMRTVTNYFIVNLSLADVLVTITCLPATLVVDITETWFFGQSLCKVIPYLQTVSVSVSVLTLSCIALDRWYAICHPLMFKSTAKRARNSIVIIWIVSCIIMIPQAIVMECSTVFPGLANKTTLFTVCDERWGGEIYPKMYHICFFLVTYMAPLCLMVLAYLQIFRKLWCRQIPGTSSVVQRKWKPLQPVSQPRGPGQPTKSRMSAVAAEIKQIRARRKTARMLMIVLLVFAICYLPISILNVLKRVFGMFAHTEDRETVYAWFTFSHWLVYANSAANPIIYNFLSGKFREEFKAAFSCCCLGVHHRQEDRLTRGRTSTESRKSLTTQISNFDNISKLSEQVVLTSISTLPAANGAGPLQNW

[4] = biological target: Cannabinoid receptor 1 (Homo sapiens) (UniProt P21554); assay: Antagonist activity at cannabinoid CB1 receptor (unknown origin) expressed in HEK 293 cells coexpressing Gqi5 chimeric G-protein after 1 hr by fluorescence-based analysis; format: cell-based
Outline: (§3)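 HEK293 cells stably expressing target GPCR with Gqi5 chimeric G-protein, seeded on collagen I plates and cultured overnight; calcium dye loaded 1 h at 37 °C. Compound at final 3, 10, 30 μM preincubated 1 h at rt, then reference agonist added at EC20 or EC80; Ca2+ fluorescence read in real time.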

[5] = biological target: T3, Orexin receptor type 2 (Rattus norvegicus) (UniProt P56719); assay: Binding affinity to OX2 receptor in coronal rat neocortex layer 6 at 2 nM by autoradiography; settings: tested as the 11C-labelled form
T3 sequence (whole entry): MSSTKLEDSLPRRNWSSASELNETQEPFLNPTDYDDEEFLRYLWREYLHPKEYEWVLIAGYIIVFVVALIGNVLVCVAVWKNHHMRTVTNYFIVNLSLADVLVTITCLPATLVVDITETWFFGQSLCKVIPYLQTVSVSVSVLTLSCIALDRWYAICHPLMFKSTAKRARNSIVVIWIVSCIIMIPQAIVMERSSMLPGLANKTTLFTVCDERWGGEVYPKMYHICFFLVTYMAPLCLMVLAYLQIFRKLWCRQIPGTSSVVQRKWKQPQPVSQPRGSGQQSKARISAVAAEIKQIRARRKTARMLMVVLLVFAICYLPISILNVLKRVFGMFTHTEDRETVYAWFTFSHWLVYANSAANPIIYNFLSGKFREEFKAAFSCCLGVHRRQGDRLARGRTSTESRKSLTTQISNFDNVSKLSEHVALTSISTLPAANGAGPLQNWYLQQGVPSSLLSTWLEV
Outline: (§4)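 Rat brain sections (20 μm) preincubated 20 min at rt in 25 mM HEPES pH 7.4 with 5 mM MgCl2 and 1 mM CaCl2, then incubated 60 min at rt with 11C radioligand; nonspecific binding with 10 μM unlabeled compound. Sections washed three times in cold water, dried, exposed to imaging plate 1 h alongside calibrated radioactive standards.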

[6] = biological target: T3, Orexin receptor type 2 (Rattus norvegicus); assay: Binding affinity to OX2 receptor in rat brain neocortex layer 6 at 3.6 nM by autoradiography in presence of EMPA; format: tissue-based; settings: tested as the 11C-labelled form
[7] = Drug uptake in P-gp-knockout rat neocortex at 78.7 to 189.8 MBq, iv after 90 mins by PET analysis; format: ADME, organism-based; settings: in vivo, 1.5 h
Outline: (§5)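 Male Mdr1a-knockout rats (410−500 g) under 1.5% isoflurane at 37 °C; [11C] tracer 78.7−189.8 MBq by tail vein. 90 min list-mode microPET scan with filtered back-projection; ROIs drawn on MRI template; decay-corrected %ID/mL, n = 3. Blocking: unlabeled compound 10 mg/kg po in 5% DMSO/10% cremophor in 10 mM HCl, given 1 h before tracer.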

Hippocampus = assay: Drug uptake in P-gp-knockout rat hippocampus at 78.7 to 189.8 MBq, iv after 90 mins by PET analysis; format: ADME, organism-based; settings: in vivo, 1.5 h; outline: as §5
Cerebellum = assay: Drug uptake in P-gp-knockout rat cerebellum at 78.7 to 189.8 MBq, iv after 90 mins by PET analysis in presence of 10 mg/kg, po unlabeled compound; format: ADME, organism-based; parameters: dose 10 mg/kg, route oral; settings: in vivo, 1.5 h; outline: as §5
[8] = biological target: Melatonin receptor type 1A (Homo sapiens) (UniProt P48039); assay: Antagonist activity at melatonin MT1A receptor (unknown origin) expressed in HEK 293 cells coexpressing Gqi5 chimeric G-protein after 1 hr by fluorescence-based analysis; format: cell-based; outline: as §3
Thalamus = assay: Drug uptake in P-gp-knockout rat thalamus at 78.7 to 189.8 MBq, iv after 90 mins by PET analysis; format: ADME, organism-based; settings: in vivo, 1.5 h; outline: as §5
[9] = Octanol-phosphate buffer partition coefficient, log D of the compound at pH 7.4 by Shake flask method; format: physicochemical
Outline: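 [11C]-labelled compound (about 200 000 cpm) in n-octanol and 0.1 M PBS pH 7.4, vortexed 3 min at rt and centrifuged; weighed aliquots of each phase γ-counted, with the organic layer repartitioned until stable. log D = log(cpm/g octanol ÷ cpm/g PBS); triplicate.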

[10] = biological target: T3, Orexin receptor type 2 (Rattus norvegicus); assay: Binding affinity to OX2 receptor in rat brain neocortex layer 6 at 3.6 nM by autoradiography in presence of suvorexant; format: tissue-based; settings: tested as the 11C-labelled form
[11] = biological target: T3, Orexin receptor type 2 (Rattus norvegicus); assay: Binding affinity to OX2 receptor in coronal rat brain neocortex layer 6 at 2.5 nM by autoradiography; format: tissue-based; settings: tested as the 11C-labelled form; outline: as §4
[12] = biological target: T3, Orexin receptor type 2 (Rattus norvegicus); assay: Binding affinity to OX2 receptor in coronal rat hypothalamus at 2.5 nM by autoradiography; settings: tested as the 11C-labelled form; outline: as §4
[13] = HEK293, tested as the 11C-labelled form

Sequence of Melatonin receptor type 1A (Homo sapiens) (P48039 whole entry): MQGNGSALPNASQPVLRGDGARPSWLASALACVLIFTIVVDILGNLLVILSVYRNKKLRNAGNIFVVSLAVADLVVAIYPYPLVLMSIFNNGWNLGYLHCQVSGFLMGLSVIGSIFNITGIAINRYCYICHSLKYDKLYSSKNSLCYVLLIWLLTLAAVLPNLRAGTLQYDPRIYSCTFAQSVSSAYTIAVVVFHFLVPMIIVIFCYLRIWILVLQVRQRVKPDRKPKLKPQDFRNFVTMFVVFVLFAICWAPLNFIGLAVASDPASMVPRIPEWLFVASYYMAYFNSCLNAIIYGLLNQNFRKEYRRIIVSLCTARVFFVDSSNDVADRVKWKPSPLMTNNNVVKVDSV
Sequence of Cannabinoid receptor 1 (Homo sapiens) (P21554 whole entry): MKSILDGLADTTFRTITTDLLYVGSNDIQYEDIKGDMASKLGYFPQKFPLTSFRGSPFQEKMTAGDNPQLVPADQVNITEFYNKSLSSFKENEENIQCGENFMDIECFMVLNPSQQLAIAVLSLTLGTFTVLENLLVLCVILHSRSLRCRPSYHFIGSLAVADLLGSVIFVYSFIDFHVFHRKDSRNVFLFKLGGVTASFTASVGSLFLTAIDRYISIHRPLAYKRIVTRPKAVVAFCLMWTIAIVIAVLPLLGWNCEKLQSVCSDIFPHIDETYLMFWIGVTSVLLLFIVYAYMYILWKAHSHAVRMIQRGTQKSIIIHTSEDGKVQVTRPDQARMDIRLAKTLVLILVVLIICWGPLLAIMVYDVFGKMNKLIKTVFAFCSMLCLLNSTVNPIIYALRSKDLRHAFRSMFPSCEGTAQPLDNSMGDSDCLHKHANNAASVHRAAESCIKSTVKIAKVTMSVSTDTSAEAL

| SMILES | Ki [1] [nM] | Ratio [2] | Ratio [3] | Ratio (LLC-PK1) | Ki (Orexin receptor type 2) [nM] | Activity ([4]; HEK293) | Activity [4, 13] | Activity [5] | Activity [6] | Drug uptake [7] | Drug uptake (Hippocampus) | Drug uptake (Cerebellum) | Activity ([8]; HEK293) | Activity [8, 13] | Drug uptake (Thalamus) | logD [9] | Activity [10] | Activity [11] | Activity [12] |
| --- | --- | --- | --- | --- | --- | --- | --- | --- | --- | --- | --- | --- | --- | --- | --- | --- | --- | --- | --- |
| COCc1nc(C)ncc1OC[C@@]1(c2ccccc2)C[C@H]1C(=O)Nc1ccc(F)cn1 | 9 | 2.03 | 1.97 | 0.97 | 1 |  |  |  |  |  |  |  |  |  |  |  |  |  |  |
| COCc1nc(C)ncc1OC[C@@]1(c2cccc(F)c2)C[C@H]1C(=O)Nc1ccc(F)cn1 | 1 | 3.11 | 2.61 | 0.84 | 1 | Active | Active | Active | inactive | Active | Active | Active | Active | Active | Active | 2.97 | inactive | Active | Active |

Source: ChEMBL document CHEMBL2424641, “Synthesis and evaluation of novel radioligands for positron emission tomography imaging of the orexin-2 receptor” (J Med Chem, 2013)
